The source of these data is PubChem BioAssay AID623961 (The Scripps Research Institute Molecular Screening Center, 2012).

Several values for one entry are separate records, joined by “and”; a condition that tells them apart may be missing. Identical values can stand only once. Activity calls are given as the source filed them.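 The calls were made as follows: active = mean cell viability below 80%; inactive = the rest.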

For this test, the system named is Huh-7.5 Rluc-replicon viability, CellTiter-Glo ATP, 72 h. Put plainly: cytotoxicity in HCV replicon hepatoma cells, late-stage follow-up, cytotoxicity control for HCV NS3 helicase inhibitor project, cell-based, luminescence (AID 623961). The following applies: at 10 µM; active compounds read low. The gist of the method: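 Assay system – Huh-7.5 human hepatoma cells harboring HCV Renilla luciferase replicon · Incubation – cell attachment 4-5 h, compound exposure 72 h at 37 °C, 5% CO2 · Detection – ATP-dependent luminescence, 30 min lysis at 23 °C, 1 s read · Measure – average percent cell viability · Buffer or medium – fresh growth medium at readout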
On the technique in general: A replicon is a self-replicating genome or part of one, used to study replication in cells.
As to `CC(=O)Nc1ccc(-c2nc3ccc(-c4nc5ccc(C)c(S(=O)(=O)O)c5s4)cc3s2)cc1`, the viability is 102% (inactive).
Under `Cc1ccc2nc(-c3ccc4nc(-c5ccc(NC(=O)Nc6ccc(Cl)cc6)cc5)sc4c3)sc2c1S(=O)(=O)O` stands 98% (inactive); under `Cc1ccc2nc(-c3ccc4nc(-c5ccc(NC(=O)c6ccc7ccccc7c6)cc5)sc4c3)sc2c1S(=O)(=O)O`, 87% (inactive) and 99% (inactive).
To `Cc1ccc2nc(-c3ccc(NC(=O)c4ccc(N)cc4)cc3)sc2c1S(=O)(=O)O` belongs 103% (inactive); to `Cc1ccc2nc(-c3ccc4nc(-c5ccc6nc(-c7ccc8nc(-c9ccc(N)cc9)sc8c7)sc6c5)sc4c3)sc2c1S(=O)(=O)O`, 94% (inactive) and 83% (inactive).
To `Cc1ccc(C(=O)Nc2ccc(-c3nc4ccc(-c5nc6ccc(C)c(S(=O)(=O)O)c6s5)cc4s3)cc2)cc1` belongs 87% (inactive); to `Cc1ccc2nc(-c3ccc(NC(=O)c4ccc(NC(=O)OCC5c6ccccc6-c6ccccc65)cc4)cc3)sc2c1S(=O)(=O)O`, 108% (inactive); to `Cc1ccc2nc(-c3ccc4nc(-c5ccc(NC(=O)c6cc(C(F)(F)F)ccc6F)cc5)sc4c3)sc2c1S(=O)(=O)O`, 132% (inactive).
As to `Cc1ccc2nc(-c3ccc4nc(-c5ccc(NC(=O)c6ccc(Cl)c(Cl)c6)cc5)sc4c3)sc2c1S(=O)(=O)O`, the viability is 114% (inactive).
Take `Cc1ccc2nc(-c3ccc4nc(-c5ccc(NC(=O)c6ccc(CNC(=O)OCC7c8ccccc8-c8ccccc87)cc6)cc5)sc4c3)sc2c1S(=O)(=O)O`: the viability is 102% (inactive).
To `COc1ccc(S(=O)(=O)Nc2ccc(-c3nc4ccc(-c5nc6ccc(C)c(S(=O)(=O)O)c6s5)cc4s3)cc2)cc1` belongs 75%; to `O=C(Nc1ccc(-c2nc3ccccc3[nH]2)cc1)c1ccc2ncsc2c1`, 96% (inactive).
To `CCN(CC)c1ccc(-c2nc3ccc(C)c(S(=O)(=O)O)c3s2)cc1` belongs 99% (inactive).
Under `Cc1ccc2nc(-c3ccc4nc(-c5ccc(NC(=O)Nc6ccccc6)cc5)sc4c3)sc2c1S(=O)(=O)O` stands 108% (inactive).
For `COc1ccc(NC(=O)Nc2ccc(-c3nc4ccc(-c5nc6ccc(C)c(S(=O)(=O)O)c6s5)cc4s3)cc2)cc1`, the viability was 99% (inactive).
To `Cc1ccc2nc(-c3ccc4nc(-c5ccc(NC(=O)Nc6ccc(F)cc6)cc5)sc4c3)sc2c1S(=O)(=O)O` belongs 93% (inactive); to `COc1ccc(C(=O)Nc2ccc(-c3nc4ccc(-c5nc6ccc(C)c(S(=O)(=O)O)c6s5)cc4s3)cc2)cc1`, 85% (inactive); to `CCN(CC)c1ccc(-c2nc3ccc(-c4nc5ccc(C)c(S(=O)(=O)O)c5s4)cc3s2)cc1`, 96% (inactive).
To `Cc1ccc2nc(-c3ccc4nc(NC(=O)c5ccc6ncoc6c5)sc4c3)sc2c1` belongs 28%; to `Cc1ccc2nc(-c3ccc4nc(-c5ccc(NC(=O)c6ccc(Br)cc6)cc5)sc4c3)sc2c1S(=O)(=O)O`, 113% (inactive); to `Cc1ccc2nc(-c3ccc4nc(-c5ccc(NC(=O)c6ccc7ncoc7c6)cc5)sc4c3)sc2c1S(=O)(=O)O`, 114% (inactive).
On to `Cc1ccc2c(sc(-c3ccc4c(c3)sc(-c3ccc5c(c3)sc(-c3ccc(N(C)C)cc3)[n+]5C)[n+]4C)[n+]2C)c1S(=O)(=O)O` (tested in a mixture with another compound), for which the viability is 83% (inactive).
As to `Cc1ccc2nc(-c3ccc4nc(-c5ccc(NC(=O)c6ccncc6)cc5)sc4c3)sc2c1S(=O)(=O)O`, the viability is 117% (inactive).
With `COc1cccc2c(=O)c3cc(Cl)cc(C(=O)Nc4cc(Cl)ccn4)c3[nH]c12`, the viability is 79%.
To `Cc1ccc2nc(-c3ccc4nc(-c5ccc(NC(=O)c6ccccc6C(F)(F)F)cc5)sc4c3)sc2c1S(=O)(=O)O` belongs 112% (inactive); to `Cc1ccc2nc(-c3ccc4nc(-c5ccc(NC(=O)c6cccnc6)cc5)sc4c3)sc2c1S(=O)(=O)O`, 113% (inactive).
For `Cc1ccc2nc(-c3ccc4nc(-c5ccc(NC(=O)c6ccc7nc(-c8ccc(N)cc8)sc7c6)cc5)sc4c3)sc2c1S(=O)(=O)O`, the viability is 85% (inactive).
Under `Cc1ccc2nc(-c3ccc(NC(=O)c4ccc(NS(=O)(=O)c5ccccc5)cc4)cc3)sc2c1S(=O)(=O)O` stands 119% (inactive).

As usually defined, the viability is a read-out of living cells in per cent, often relative to untreated cells.
